Test system: MS2 coat protein
Test: apparent Kd, MS2 coat protein; higher = weaker binding; RNA-MaP array; tryptophan 2.4 mM where present
Outline: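 Designs were transcribed by stalled E. coli RNA polymerase on Illumina sequencing-chip clusters. They were titrated with SNAP-549-labelled MS2 coat protein from 0.7 or 1.5 nM, doubling to 3 µM, in 100 mM Tris-HCl pH 7.5, 80 mM KCl, 4 mM MgCl2, BSA, DTT, yeast tRNA and Tween-20, without and then with constant ligand. The apparent Kd is the median of filtered per-cluster fits after normalisation of green signal to red-channel RNA signal and control-cluster median Fmax.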

[1] = designed as: ON switch for tryptophan, no ligand
[2] = ligand present: tryptophan, designed as: ON switch for tryptophan
[3] = designed as: OFF switch for tryptophan, no ligand
[4] = ligand present: tryptophan, designed as: OFF switch for tryptophan

| Sequence | apparent Kd [1] [nM] | apparent Kd [2] [nM] | apparent Kd [3] [nM] | apparent Kd [4] [nM] |
| --- | --- | --- | --- | --- |
| UGUCAGCGAAAGUUGACAUGUCUUACCGGUCGAGGACCGGUACGGCCGCCACUCGAUCACUCGCACAUGAGGAUCACCCAUGUCG | 12.4 | 11.7 |  |  |
| UGUCAUGGAAACAUGACAGGUCUUACCGGUCGAGGACCGGUACGGCCGCCACUCGAUUGGUGGCACAUGAGGAUCACCCAUGUUA | 29 | 26.7 |  |  |
| AGAUUCGACACGGCCGCCACUUUCAGUGGCUGGUCACAUGGUGCACAUGAGGAUCACCCAUGUGGAAGGACCGGGUGUUGAGUCU |  |  | 28 | 91.9 |
| GGAAACCCGACGGCCGCCACUAACGGUCUCAAAAGAGGUUGAACACAUGAGGAUCACCCAUGUAAUAGGACCGGGUCGUGUGAAA | 20.3 | 18.5 |  |  |
| UGCAUUAUACAUGGAUCACCCAUGUAGACACGAGGACCGGUACGGCCGCCACUCGGAAGAGGGAACAUGAGGAUCACCCAUGUGA | 52.5 | 51.5 |  |  |
| CCUAUGCAGUCGGCCGCCACUGAUAACGUUAUCGUUACCUCAGAAACAUGAGGAUCACCCAUGUACAGGACCGGGACUGUAUAGG |  |  | 12.8 | 15.3 |
| UCGGAUGCGGCGGCCGCCACUCGCGGAUAACGAUAGCUUAACAUGAGGAUCACCCAUGUGUCAUGGAGGACCGGGCCCAUACCGU | 23.4 | 20.7 |  |  |
| UGUCAGCGAAAGUUGACAUGUCUUACCGGUCGAGGACCGGUACGGCCGCCACUCGAUCACUCGCACAUGAGGAUCACCCAUGUUG | 18.9 | 14.3 |  |  |
| AAUAAUAUCCUCAUGUGAGUCGUACCGUAACGAGGACCGGUACGGCCGCCACUCGAACAUGAGGAUCACCCAUGUAGGUACGACA | 207 | 99.7 |  |  |
| AGAUUCGACACGGCCGCCACUCGUGACGGAUUUCCGAGUGUCGAACAUGAGGAUCACCCAUGUACGAGGACCGGGUGUUGAGUCU |  |  | 74.7 | 499 |
| UUCAGCUAGUCGGCCGCCACUACAUGAGGAUCACCCAUGUCGGUCCUCACUGCUUCGGCAGUGUGUAGGACCGGGACUAGCUGAG |  |  | 72.3 | 720 |
| CGAGUAAGAACAAUCGAAUAACGGUUUUCGCGAGGACCGGUACGGCCGCCACUCGUGUGAUAUCACACAUGAGGAUCACCCAUGU | 80.2 | 41.2 |  |  |
| CUCAUCCACGCGGCCGCCACUAUAUUGUGGUGUGAGUGUGACGUAUUACAUGAGGAUCACCCAUGUAGGACCGGGCGUGGAUGAG |  |  | 34.6 | 308 |
| AAUAUAAUAGACUCGUUUUAGUAUUUGGAACGAGGACCGGUACGGCCGCCACUCGUGAUUUACAUGAGGAUCACCCAUGUUAGCA | 14.7 | 13.1 |  |  |
| AAACAUGAGGCGGCCGCCACUGUAUGAACAUGAGGAUCACCCAUGUAUGUACCCAUGUGUGUACACAGGACCGGGCCAUGUGGAU |  |  | 28.1 | 19.9 |
| ACGACGGCUGCGGCCGCCACUGUACAUGAGGAUCACCCAUGUGUAGUAAUUGGGACCCUGUGUUACAGGACCGGGUAGUUGAUUA |  |  | 34.6 | 69.9 |
| AUUAAUAAUAUGUAGACGGCGGAGACGAGACGAGGACCGGUACGGCCGCCACUCGUGUUAGUUAACAUGAGGAUCACCCAUGUUA | 12.5 | 12.8 |  |  |
| CGCCACUCGAGUGAUCCUCACGAGUGGCUACGAGGACCGGUACGGCCGCCACUCGAAUUAACAUGAGGAUCACCCAUGUAAUCUA | 56.7 | 27.7 |  |  |
| UUAGUAACGACGGCCGCCACUGAAUUUGAACAUGAGGAUCACCCAUGUAGAGAUCCUAGAAUAAACAGGACCGGGUCUGAUAAUG |  |  | 95.7 | 118 |
| GGUUACUCUACGGCCGCCACUGUCAUGUAAAGAUACCUGUACAUGACAUGAGGAUCACCCAUGUGCAGGACCGGGUAGUGUAACC | 152 | 130 |  |  |
| ACAUGAGGAUCACCCAUGUGAAGCAGGGUACGAGGACCGGUACGGCCGCCACUCGAACAUUAUAACGAGUGAAUGGCAACGAUGU |  |  | 11.9 | 14.2 |

| Sequence | apparent Kd [1] [nM] | apparent Kd [2] [nM] | apparent Kd [3] [nM] | apparent Kd [4] [nM] |
| --- | --- | --- | --- | --- |
| UGUCAGCGAAAGUUGACAUGUCUUGCUGGUCGAGGACCGGUACGGCCGCCACUCGAUCUCUCGCACAUGAGGAUCACCCAUGUUG | 12.6 | 13.4 |  |  |
| GAACAGUCGGACAUGAGGAUCACCCAUGUGCGAGGACCGGUACGGCCGCCACUCGACAAGGGCGGUCCCGAAGCGAACAUACGCG |  |  | 23.8 | 14.7 |
| UUCGUAUUGUCGGCCGCCACUGCAACAUGAGGAUCACCCAUGUAAAUUUGGGAGUAGUUAUAUUACAGGACCGGGACAAUAGUAA |  |  | 102 | 139 |
| GGAGUAGGAAACUAUUCCAAUCCUCGUGAACGAGGACCGGUACGGCCGCCACUCGAUAAUUAAUAACAUGAGGAUCACCCAUGUA |  |  | 83.7 | 121 |
| GUCCUCAUGACGGCCGCCACUAAACAUGAGGAUCACCCAUGUAAUGAUCCAUUAAAUGAUAAUAGUAGGACCGGGUCAAAAUAAA | 477 | 669 |  |  |
| AACAUGAGGAUCACCCAUGUGUCCUCGAAACGAGGACCGGUACGGCCGCCACUCGAAUAAGGUGUUGACGAAAAGUCAGCACCAA |  |  | 274 | 501 |
| AACAUACAAUAUUAGGUGGAUAUAAGGCGGCGAGGACCGGUACGGCCGCCACUCGCGUACAUGAGGAUCACCCAUGUCUGAAACU | 20.4 | 23.5 |  |  |
| AACUUCGCAUAGGAAAACUAUGUGAAGAAUCGAGGACCGGUACGGCCGCCACUCGUCCUCAACAUGAGGAUCACCCAUGUAAUAA |  |  | 18.9 | 34.8 |
| UAUUAUCAGUCGGCCGCCACUGUCACAUGAGGAUCACCCAUGUAACUUGGGUUAUAUUUAAUAUACAGGACCGGGACAAAGGCUA |  |  | 58.6 | 115 |
| CUACAUUUGUAGAAACCGGUCAACAAUAAUCGAGGACCGGUACGGCCGCCACUCGAUGUGUUAUACACAUGAGGAUCACCCAUGU | 21.1 | 17.4 |  |  |
| GCUACAUGAGGAUCACCCAUGUAUGCGAGCCGAGGACCGGUACGGCCGCCACUCGCUUAACAUGAGGAUCACCCAUGUUUCUCGG | 169 | 125 |  |  |
| ACCUGCGUUUGAUUCUAUCAGACGCAGGUUCGAGGACCGGUACGGCCGCCACUCGGACAUGAGGAUCACCCAUGUUUGACAUGGG |  |  | 64.5 | 211 |
| UGUAUUACGAAAGUAGUACAUCGUGUUCGACGAGGACCGGUACGGCCGCCACUCGGACAUGAGGAUCACCCAUGUAGCGAAAGCU | 158 | 256 |  |  |
| AUAUAUACAUGAGGAUCACCCAUGUUAUUUCGAGGACCGGUACGGCCGCCACUCGAUAGAGUGGAAGUAACAUUUGUUAGAUGAU | 15.7 | 15.4 |  |  |
| AUAAAUAAUAAAUAAAAUAAAAUGGGUGAACGAGGACCGGUACGGCCGCCACUCGGACAUGAGGAUCACCCAUGUCCAUGUGAAA |  |  | 19.5 | 46.1 |
| AACAUGAGGAUCACCCAUGUGUCCUCGAAACGAGGACCGGUACGGCCGCCACUCGACGUAUGUUGACGAAAAGUCAGCAUACGAA |  |  | 281 | 885 |
| GAGUCCGCGGCGGCCGCCACUCGCGAUAUAACAUGAUAUCAGGACAUGAGGAUCACCCAUGUCACGAGGACCGGGCCGAUCCUCA | 28 | 17.6 |  |  |
| GAGGAAACUCACAUGAGGAUCACCCAUGUACGAGGACCGGUACGGCCGCCACUCGAAACCAUGGGCGGUAGUACAUGGAAACAUG |  |  | 72.3 | 263 |
| AGACUUCGCAUAGGAAAACUAUGUGAAGUCCGAGGACCGGUACGGCCGCCACUCGUCCUCACAUGAGGAUCACCCAUGUAAAUAA |  |  | 22.2 | 29.1 |
| AGCCACUCGAGUGAUCCUCACGAGUGGCUACGAGGACCGGUACGGCCGCCACUCGAAUUAACAUGAGGAUCACCCAUGUAAUCAU | 31.5 | 111 |  |  |

— the EternaBench riboswitch data
